These results are taken from ChEMBL document CHEMBL1144721, “Bioactive triterpene saponins from the roots of Phytolacca americana” (J Nat Prod, 2008).

In series [1] the target is T1, ATP-dependent translocase ABCB1 (Homo sapiens, UniProt P08183). In words: Inhibition of P-glycoprotein-mediated multidrug resistance in human 2780AD cells assessed as calcein accumulation at 25 ug/mL relative to control. In kind it is cell-based. More on the design: scale not given: the % may be the effect or the level left. Conditions: a2780 adr. In short, it runs like this: (§1)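 Multidrug-resistant human ovarian cancer 2780AD cells exposed to compound at 0.25, 2.5 or 25 μg/mL. Intracellular calcein accumulation measured and expressed as the amount relative to an untreated control (% of control).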
T1 sequence (P08183 whole entry): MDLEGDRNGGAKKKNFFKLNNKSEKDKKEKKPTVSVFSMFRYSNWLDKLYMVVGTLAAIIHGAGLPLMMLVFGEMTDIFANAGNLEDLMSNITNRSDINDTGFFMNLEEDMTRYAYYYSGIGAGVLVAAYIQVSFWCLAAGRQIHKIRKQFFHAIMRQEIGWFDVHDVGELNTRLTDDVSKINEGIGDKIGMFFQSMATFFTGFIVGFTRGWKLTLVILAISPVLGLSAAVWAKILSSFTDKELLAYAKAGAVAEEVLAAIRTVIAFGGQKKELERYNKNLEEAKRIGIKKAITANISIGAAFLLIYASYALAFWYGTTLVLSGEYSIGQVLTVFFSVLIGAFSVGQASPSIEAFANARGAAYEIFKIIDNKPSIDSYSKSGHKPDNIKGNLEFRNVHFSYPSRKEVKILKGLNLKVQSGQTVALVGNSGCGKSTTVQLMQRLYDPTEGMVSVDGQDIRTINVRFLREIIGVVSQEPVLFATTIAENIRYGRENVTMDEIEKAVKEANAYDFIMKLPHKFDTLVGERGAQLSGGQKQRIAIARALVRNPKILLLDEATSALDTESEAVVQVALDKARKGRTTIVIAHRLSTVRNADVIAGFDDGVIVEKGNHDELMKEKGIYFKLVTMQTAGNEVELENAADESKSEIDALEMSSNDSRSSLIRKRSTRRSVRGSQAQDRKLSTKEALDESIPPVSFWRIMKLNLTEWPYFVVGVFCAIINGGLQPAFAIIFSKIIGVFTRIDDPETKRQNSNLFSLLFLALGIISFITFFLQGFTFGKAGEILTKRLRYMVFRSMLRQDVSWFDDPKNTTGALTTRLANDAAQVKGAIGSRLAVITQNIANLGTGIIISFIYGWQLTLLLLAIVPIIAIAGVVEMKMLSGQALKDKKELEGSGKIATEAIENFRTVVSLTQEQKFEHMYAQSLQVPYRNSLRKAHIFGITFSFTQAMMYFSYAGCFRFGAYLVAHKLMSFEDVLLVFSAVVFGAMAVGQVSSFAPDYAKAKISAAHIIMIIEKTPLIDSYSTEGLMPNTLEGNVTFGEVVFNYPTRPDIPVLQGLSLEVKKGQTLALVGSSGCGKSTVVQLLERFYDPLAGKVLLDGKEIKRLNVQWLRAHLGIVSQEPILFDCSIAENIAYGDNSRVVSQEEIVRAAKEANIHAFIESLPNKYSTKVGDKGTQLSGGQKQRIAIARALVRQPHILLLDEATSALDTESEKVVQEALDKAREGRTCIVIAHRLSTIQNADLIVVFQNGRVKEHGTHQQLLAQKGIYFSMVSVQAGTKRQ

In another series the test system is HepG2. In words: Cytotoxicity against human HepG2 cells. In kind it is functional, cell-based. In outline: (§2)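 IC50 values are the mean of duplicate determinations.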
In the next series the test system is WI-38 VA13. As to the kind of experiment: Cytotoxicity against human VA13 cells. Type of series: functional, cell-based. In short, it runs like this:
as §2

For a further series, the system named is WI-38. In words: Cytotoxicity against human WI38 cells. In kind it is functional, cell-based. In outline: as §2
The target of series [2] is T1, ATP-dependent translocase ABCB1. As to the kind of experiment: Inhibition of P-glycoprotein-mediated multidrug resistance in human 2780AD cells assessed as calcein accumulation at 0.25 ug/mL relative to control. Type of series: cell-based. The arrangement: scale not given: the % may be the effect or the level left. Conditions: a2780 adr. In outline:
as §1

The target is the same in series [3]. As to the kind of experiment: Inhibition of P-glycoprotein-mediated multidrug resistance in human 2780AD cells assessed as calcein accumulation at 2.5 ug/mL relative to control. Type of series: cell-based. More on the design: scale not given: the % may be the effect or the level left. Conditions: a2780 adr. In short, it runs like this:
as §1

Series [4] has as its system A549. As to the kind of experiment: Cell viability of human A549 cells after 24 hrs by MTT assay. In kind it is functional. In short, it runs like this:
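A549 cells incubated with serial dilutions of compound for 24 h. Viability (%) measured by MTT assay and used to derive IC50. Triplicate cultures.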

Series [5] deals with A549. In words: Antiinflammatory activity against human A549 cells assessed as inhibition of IL-1-alpha-induced ICAM1 expression after 6 hrs.

Where only a bound is given, the exact number is not on record here.

On to `COC(=O)[C@@]1(C)CC[C@]2(C(=O)O[C@@H]3O[C@H](CO)[C@@H](O)[C@H](O)[C@H]3O)CC[C@]3(C)C(=CC[C@@H]4[C@@]5(C)C[C@H](O)[C@H](O[C@@H]6OC[C@@H](O)[C@H](O)[C@H]6O)[C@@](C)(CO)[C@@H]5CC[C@]43C)[C@@H]2C1`, for which the Activity in series [1] is 143%; in series [2] it was 141%; in series [3], 132%; in the series with A549 [4], above 121 µM; in the series with A549 [5] it was above 121 µM. Besides, the results for the IC50 in the series with HepG2, with WI-38 VA13 and in the series on WI-38 were above 121 µM, 95.2 µM and above 121 µM, respectively.

In the case of `COC(=O)[C@@]1(C)CC[C@]2(C(=O)O[C@@H]3O[C@H](CO)[C@@H](O)[C@H](O)[C@H]3O)CC[C@]3(C)C(=C[C@@H](O)[C@@H]4[C@@]5(C)C[C@H](O)[C@H](O[C@@H]6OC[C@@H](O[C@@H]7O[C@H](CO)[C@@H](O)[C@H](O)[C@H]7O)[C@H](O)[C@H]6O)[C@@](C)(CO)[C@@H]5CC[C@]43C)[C@@H]2C1`, the Activity in series [1] was 124%; in series [2], 121%; in series [3], 119%; in the series on A549 [4], above 100 µM; with A549 [5] it was above 100 µM. Further, the concentration for half-maximal inhibition (IC50) (as a rule, the concentration that inhibits the measured activity by half) is above 100 µM in the series with HepG2, 94 µM with WI-38 VA13 and above 100 µM in the series with WI-38.

As to `COC(=O)[C@@]1(C)CC[C@]2(C(=O)O[C@@H]3O[C@H](CO)[C@@H](O)[C@H](O)[C@H]3O)CC[C@]3(C)C(=C[C@@H](OC)[C@@H]4[C@@]5(C)C[C@H](O)[C@H](O[C@@H]6OC[C@@H](O[C@@H]7O[C@H](CO)[C@@H](O)[C@H](O)[C@H]7O)[C@H](O)[C@H]6O)[C@@](C)(CO)[C@@H]5CC[C@]43C)[C@@H]2C1`, the Activity in series [1] was 108%; in series [2], 105%; in series [3], 100%; in the series on A549 [4] it was above 98.2 µM; in the series on A549 [5], above 98.2 µM. Moreover, the IC50 with HepG2, with WI-38 VA13 and in the series on WI-38 was above 98.2 µM throughout.

Regarding `COC(=O)[C@@]1(C)CC[C@]2(C(=O)O[C@@H]3O[C@H](CO)[C@@H](O)[C@H](O)[C@H]3O)CC[C@]3(C)C(=CC[C@@H]4[C@@]5(C)CC[C@H](O[C@@H]6OC[C@@H](O)[C@H](O[C@@H]7OC[C@@H](O)[C@H](O)[C@H]7O[C@@H]7O[C@H](CO)[C@@H](O)[C@H](O)[C@H]7O[C@@H]7O[C@@H](C)[C@H](O)[C@@H](O)[C@H]7O)[C@H]6O)[C@@](C)(CO)[C@@H]5CC[C@]43C)[C@@H]2C1`, the Activity was 94% in series [1]; 93% in series [2]; 68% in series [3]; above 89 µM with A549 [4]; above 89 µM in the series with A549 [5]. Further, the IC50 with HepG2, with WI-38 VA13 and in the series with WI-38 was above 89 µM throughout.

For `COC(=O)[C@@]1(C)CC[C@]2(C(=O)O[C@@H]3O[C@H](CO)[C@@H](O)[C@H](O)[C@H]3O)CC[C@]3(C)C(=CC[C@@H]4[C@@]5(C)C[C@H](O)[C@H](O[C@@H]6OC[C@@H](OC7O[C@H](CO)[C@@H](O)[C@H](O)[C@H]7O)[C@H](O)[C@H]6O)[C@@](C)(CO)[C@@H]5CC[C@]43C)[C@@H]2C1` (stereo partly specified), the Activity was 123% in series [1]; 124% in series [2]; 129% in series [3]; above 1012 µM in the series with A549 [4]; above 320 µM in the series on A549 [5]. For the same compound, the half-inhibitory concentration (IC50) in the series with HepG2, in the series with WI-38 VA13 and with WI-38 was above 101 µM each time.

As for `COC(=O)[C@@]1(C)CC[C@]2(C(=O)O[C@@H]3O[C@H](CO)[C@@H](O)[C@H](O)[C@H]3O)CC[C@]3(C)C(=CC[C@@H]4[C@@]5(C)CC(=O)[C@H](O[C@@H]6OC[C@@H](O[C@@H]7O[C@H](CO)[C@@H](O)[C@H](O)[C@H]7O)[C@H](O)[C@H]6O)[C@@](C)(CO)[C@@H]5CC[C@]43C)[C@@H]2C1`, the Activity was 120% in series [1]; 98% in series [2]; 115% in series [3]; above 101 µM in the series on A549 [4]; above 101 µM in the series on A549 [5]. Besides, the half-maximal inhibitory concentration (IC50) with HepG2, in the series on WI-38 VA13 and in the series on WI-38 was above 101 µM each time.

For the compound `COC(=O)[C@@]1(C)CC[C@]2(C(=O)O[C@@H]3O[C@H](CO)[C@@H](O)[C@H](O)[C@H]3O)CC[C@]3(C)C(=CC[C@@H]4[C@@]5(C)CC[C@H](O[C@@H]6OC[C@@H](OC7O[C@H](CO)[C@@H](O)[C@H](O)[C@H]7O)[C@H](O)[C@H]6O)[C@@](C)(CO)[C@@H]5CC[C@]43C)[C@@H]2C1` (stereo partly specified), the Activity in series [1] is 126%; in series [2], 124%; in series [3] it was 101%; with A549 [4], above 103 µM; in the series with A549 [5], above 103 µM. Further, the IC50 with HepG2, in the series with WI-38 VA13 and in the series with WI-38 was above 103 µM each time.

In the case of `COC(=O)[C@@]1(C)CC[C@]2(C(=O)O)CC[C@]3(C)C(=CC[C@@H]4[C@@]5(C)C[C@H](O)[C@H](O[C@@H]6OC[C@@H](OC7O[C@H](CO)[C@@H](O)[C@H](O)[C@H]7O)[C@H](O)[C@H]6O)[C@@](C)(CO)[C@@H]5CC[C@]43C)[C@@H]2C1` (stereo partly specified), the Activity in series [1] is 119%; in series [2], 111%; in series [3], 104%; in the series with A549 [4] it was 661 µM; in the series with A549 [5], above 383 µM. Further, the 50% inhibitory concentration (IC50) with HepG2 came to 102 µM; in the series on WI-38 VA13 it was 117 µM; in the series with WI-38, 7.1 µM.

`COC(=O)[C@@]1(C)CC[C@]2(C(=O)O[C@@H]3O[C@H](CO)[C@@H](O)[C@H](O)[C@H]3O)CC[C@]3(C)C(=CC(=O)[C@@H]4[C@@]5(C)C[C@H](O)[C@H](O[C@@H]6OC[C@@H](OC7O[C@H](CO)[C@@H](O)[C@H](O)[C@H]7O)[C@H](O)[C@H]6O)[C@@](C)(CO)[C@@H]5CC[C@]43C)[C@@H]2C1` (stereo partly specified): the Activity is 155% in series [1]; 119% in series [2]; 135% in series [3]; above 98.8 µM in the series with A549 [4]; above 98.8 µM in the series on A549 [5]. The results for the 50% inhibitory concentration (IC50) with HepG2, with WI-38 VA13 and with WI-38 were 97.4 µM, above 98.8 µM and above 98.8 µM, respectively.

On to `COC(=O)[C@@]1(C)CC[C@]2(C(=O)O)CC[C@]3(C)C(=C[C@@H](OC)[C@@H]4[C@@]5(C)C[C@H](O)[C@H](O[C@@H]6OC[C@@H](O[C@@H]7O[C@H](CO)[C@@H](O)[C@H](O)[C@H]7O)[C@H](O)[C@H]6O)[C@@](C)(CO)[C@@H]5CC[C@]43C)[C@@H]2C1`, for which the Activity is 135% in series [1]; 118% in series [2]; 123% in series [3]; above 118 µM in the series on A549 [4]; above 118 µM with A549 [5]. For the same compound, the IC50 in the series on HepG2, with WI-38 VA13 and with WI-38 was above 118 µM in each case.

As for `COC(=O)[C@@]1(C)CC[C@]2(C(=O)O[C@@H]3O[C@H](CO)[C@@H](O)[C@H](O)[C@H]3O)CC[C@]3(C)C(=CC[C@@H]4[C@@]5(C)CC[C@H](O[C@@H]6OC[C@@H](O[C@@H]7O[C@H](CO)[C@@H](O)[C@H](O)[C@H]7O)[C@H](O)[C@H]6O[C@@H]6O[C@H](CO)[C@@H](O)[C@H](O)[C@H]6O)[C@@](C)(CO)[C@@H]5CC[C@]43C)[C@@H]2C1`, the Activity in series [1] was 123%; in series [2], 126%; in series [3], 106%; in the series on A549 [4], above 88.2 µM; in the series with A549 [5] it was above 88.2 µM. Besides, the half-maximal inhibitory concentration (IC50) in the series on HepG2, in the series on WI-38 VA13 and in the series on WI-38 was above 88.2 µM throughout.

Consider `COC(=O)[C@@]1(C)CC[C@]2(C(=O)O)CC[C@]3(C)C(=CC[C@@H]4[C@@]5(C)C[C@H](O)[C@H](O[C@@H]6OC[C@@H](O)[C@H](O)[C@H]6O)[C@@](C)(CO)[C@@H]5CC[C@]43C)[C@@H]2C1` [PHYTOLACCOSIDE B], for which the Activity in series [1] is 123%; in series [2] it was 128%; in series [3], 117%; in the series with A549 [4] it was 265 µM; in the series with A549 [5], 253 µM. Further, the half-maximal inhibitory concentration (IC50) in the series on HepG2 stood at 74.7 µM; in the series on WI-38 VA13, 68.9 µM; with WI-38 it was 36.2 µM.
